Source: ChEMBL document CHEMBL1127789, “Synthesis, NMDA receptor antagonist activity, and anticonvulsant action of 1-aminocyclobutanecarboxylic acid derivatives” (1994)
Active and inactive are the calls of the source. The rule behind the calls is not given here.

How the values were obtained:
[1] = Equipotent molar ratio relative to D-AP5 (1.0) on neonatal rat motoneurones.; inactive; assay type: functional
Outline: (§1)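 Isolated neonatal rat spinal cord in vitro, recording from motoneurones. Antagonist potency is given as an equipotent molar ratio against D-AP5, with D-AP5 set to 1.0.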

[2] = Equipotent molar ratio relative to D-AP5 (1.0) on neonatal rat motoneurones.; assay type: functional
[3] = Equipotent molar ratio relative to D-AP5 (1.0) on neonatal rat motoneurones; assay type: functional; outline: as §1
[4] = test system: Mus musculus; test: (§2) Tested for anticonvulsant activity following intracerebroventricular administration against sound-induced clonic convulsions in DBA/2 mice.; assay type: functional
Outline: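 Intracerebroventricular dosing in DBA/2 mice at several doses, 7–11 mice per drug. Mice were exposed to sound, and protection against clonic (audiogenic) seizures was scored. Values were derived from dose–response data with 95% confidence limits. Overt behaviour (ataxia) and rectal temperature were also monitored.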

[5] = as §2; assay type: functional, Mus musculus
Outline: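 Intracerebroventricular injection in DBA/2 mice, 7–11 mice per compound, several doses per compound. Read-out is protection against sound-induced (audiogenic) clonic seizures. Values carry 95% confidence limits. Overt behaviour (ataxia) and rectal temperature were also noted.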

Row | Compound | Ratio [2] | further results
1 | N[C@]1(C(=O)O)C[C@@](C(=O)O)(C2CC2C(=O)O)C1 (some centres undefined) |  | Ratio [1]: inactive
2 | N[C@]1(C(=O)O)C[C@@H](C(=O)CP(=O)(O)O)C1 | 4.2 | 
3 | N[C@]1(C(=O)O)C[C@@H](CCC(=O)O)C1 |  | Ratio [3]: 7.9
4 | N[C@]1(C(=O)O)C[C@H](CCC(=O)O)C1 |  | Ratio [3]: 1.8
5 | N[C@]1(C(=O)O)C[C@H](C(=O)CP(=O)(O)O)C1 | 0.33 | 
6 | NC1(C(=O)O)CC([C@H](O)CP(=O)(O)O)C1 (some centres undefined) | 1 | 
7 | N[C@]1(C(=O)O)C[C@@H](CCP(=O)(O)O)C1 | 1.1 | 
8 | N[C@]1(C(=O)O)C[C@H](CCP(=O)(O)O)C1 | 0.32 | 
9 | N[C@@H](CCCP(=O)(O)O)C(=O)O |  | Ratio [3]: 1
10 | N[C@]1(C(=O)O)C[C@](C(=O)O)(C2CC2C(=O)O)C1 (some centres undefined) | 0.28 | ED50 [4]: 0.089 µg; ED50 [5]: 0.36 nmol
11 | NC1(C(=O)O)CC([C@@H](O)CP(=O)(O)O)C1 (some centres undefined) | 0.39 | 
12 | O=C(O)C1CN(CCCP(=O)(O)O)CCN1 (racemic) | 0.2 | 
